# PMC9973464 (Haematologica, 2022)
# Where “and” joins values, the source holds several entries; their conditions need not be identical. Equal entries are not always repeated.
# Columns and labels:
# R/R AML patients = conditions: cited from earlier work
# human platelets = test: In vitro platelet aggregation assay in platelet rich plasma; type: cell-based
# lymphoma patients = conditions: target SYK; cited from earlier work
# FLT3 = target: T1, FLT3 (Homo sapiens, UniProt P36888); test: Plasma inhibitory activity; type: cell-based
# T1 sequence (P36888 610-943 limits assumed): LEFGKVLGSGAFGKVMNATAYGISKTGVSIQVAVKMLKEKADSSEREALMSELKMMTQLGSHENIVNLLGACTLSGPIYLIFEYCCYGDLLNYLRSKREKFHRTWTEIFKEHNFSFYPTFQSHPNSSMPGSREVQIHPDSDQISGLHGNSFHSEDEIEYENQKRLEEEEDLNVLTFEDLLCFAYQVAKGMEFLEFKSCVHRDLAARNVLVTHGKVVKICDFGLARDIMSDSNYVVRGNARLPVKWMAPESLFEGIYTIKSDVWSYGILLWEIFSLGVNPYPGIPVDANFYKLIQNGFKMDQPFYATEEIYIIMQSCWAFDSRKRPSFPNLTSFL
# In short: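 Steady-state trough plasma was drawn before dosing on Cycle 1 day 15. An FLT3-ITD-expressing AML cell line was incubated in this plasma. FLT3 phosphorylation was quantified against baseline plasma and reported as % of baseline. Drug level in the same sample was measured by mass spectrometry. Reference curve: normal donor plasma spiked with test compound, Molm-14 cells 1 h, immunoblot for pFLT3.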
# patients with R/R AML [1] = test: Phase Ib dose-escalation trial of oral mivavotinib: safety, DLT, MTD/RP2D; type: in vivo, human
# [2] = Phase Ib trial: plasma pharmacokinetics; type: in vivo, human
# rats = test: Pre-clinical toxicology study, daily oral gavage, rats; type: in vivo; conditions: daily oral gavage for 14 days to 3 months
# FLT3 isoforms = conditions: evaluation of additional kinases; cited from earlier work
# patients with R/R AML [3] = test: Phase Ib trial: response and antileukemic activity; type: in vivo, human
# In short: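 Multicenter, open-label phase Ib dose escalation (3+3) of oral single agent given QD or BID in 28-day cycles until progression or unacceptable toxicity. Started at 60 mg QD with 20 mg increments. Response was judged by Revised IWG AML criteria, with modifications.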
# dogs = test: Pre-clinical toxicology study, daily oral gavage, dogs; type: in vivo; conditions: daily oral gavage for 14 days to 3 months
smiles,measurement,setting,value
CCc1nc(C(N)=O)c(Nc2ccc(N3CCC(N4CCN(C)CC4)CC3)c(OC)c2)nc1NC1CCOCC1 [gilteritinib],median time to achieve best response,R/R AML patients,48 days
Cn1cc(-c2nc(N[C@@H]3CCCC[C@@H]3N)c(F)c3c2C(=O)NC3)cn1 [mivavotinib],effect on platelet aggregation caused by adenosine diphosphate,human platelets,prevented aggregation
same,effect on platelet aggregation caused by collagen,human platelets; 1.07 µM mivavotinib,prevented aggregation
same,inhibition of platelet aggregation,human platelets; 0.107 mM mivavotinib,not observed
same,effect on platelet aggregation caused by collagen,"human platelets; 10.7 mM mivavotinib, collagen (2 mg/mL)",prevented aggregation
same,dose identified for expansion,lymphoma patients,100 mg QD
same,"in vivo FLT3 inhibition by PIA, comparison of dose levels","FLT3; 80 mg BID, trough plasma",most effective FLT3 inhibition
same,consistent or sustained 90% FLT3 inhibition,FLT3; 140 mg QD or 60 mg BID,"neither selected RP2D, 140 mg QD or 60 mg BID, achieved a consistent or sustained 90% FLT3 inhibition"
same,FLT3 inhibition,"FLT3; 140 mg QD, by Cycle 1 day 15, initial evidence",at least 90%
same,DLT,"patients with R/R AML [1]; 60 mg BID, 8 patients",No episodes of DLT were observed
same,drug-related SAE gastric hemorrhage,"patients with R/R AML [1]; 3 patients, who received 80 mg BID",7%
same,"maximum tolerated dose (MTD), BID dosing regimen",patients with R/R AML [1]; BID dosing regimen,60 mg BID
same,recommended phase II dose (RP2D),patients with R/R AML [1]; QD dosing regimen,140 mg QD
same,"maximum tolerated dose (MTD), QD dosing regimen","patients with R/R AML [1]; QD dosing up to 160 mg QD, per protocol",not reached
same,on-study deaths,patients with R/R AML [1]; after informed consent and ≤28 days after last dose,26
same,patients with ≥1 TEAE assessed by the investigator as related to mivavotinib,patients with R/R AML [1]; all 43 patients,84%
same,intracranial bleeding considered grade ≥3,patients with R/R AML [1]; all doses,4 patients
same,patients with GI tract bleeding considered grade ≥3,patients with R/R AML [1]; all doses,7 patients
same,patients with GI-related or central nervous system-related bleeding event leading to study discontinuation,patients with R/R AML [1]; all doses,9 patients
same,patients with bleeding involving the GI tract,patients with R/R AML [1]; all doses,Thirteen
same,patients with intracranial bleeding,patients with R/R AML [1]; all doses,Seven
same,patients who discontinued mivavotinib due to a TEAE,patients with R/R AML [1]; all patients,67%
same,patients with drug-related SAE,patients with R/R AML [1]; all patients,28%
same,bleeding events leading to discontinuation considered related to mivavotinib,patients with R/R AML [1]; of 9 patients,5
same,fatal grade ≥3 bleeding events,patients with R/R AML [1]; of eleven patients with grade ≥3 bleeding events,2
same,median day of occurrence of all bleeding events,patients with R/R AML [1]; range -1 to 262,22 days
same,dose proportionality of plasma exposure,"[2]; dose ranges studied, 60-160 mg QD or 60-80 mg BID",generally dose proportional
same,Cmax,"[2]; human, plasma, oral, 140 mg",574 ng/mL and 1.07 µM
same,Tmax,"[2]; human, plasma, po",1 to 3 h
same,dose at which GI mucosal hemorrhage was present,rats,≥ 30 mg/kg
same,activity against FLT3 isoforms,FLT3 isoforms,1.6 to 7.6 ng/mL
same,"reduction in marrow blast percentage, range",patients with R/R AML [3]; 13 patients with FLT3 mutations,22.5-98.6%
same,patients with PD,patients with R/R AML [3]; 33 response-evaluable patients,5
same,patients with clinical benefit despite PD,patients with R/R AML [3]; 33 response-evaluable patients,4
same,patients with stable disease,patients with R/R AML [3]; 33 response-evaluable patients,19
same,complete responses (4 with incomplete count recovery),patients with R/R AML [3]; 43 patients enrolled,5
same,patients with a ≥50% reduction in peripheral blast count from baseline,patients with R/R AML [3]; BID dosing,9 of 12
same,patients with a ≥50% reduction in peripheral blast count from baseline,patients with R/R AML [3]; QD dosing,12 of 21
same,patients with a ≥50% reduction in peripheral blast count from baseline,patients with R/R AML [3]; across all dose levels,21 of 33
same,objective responses with incomplete count recovery (CRi),"patients with R/R AML [3]; of 19 patients with FLT3 mutations treated at 120, 140, or 160 mg QD or BID",3
same,dose at which GI mucosal hemorrhage was dose limiting,dogs,≥ 10 mg/kg
same,dose at which GI mucosal hemorrhage was present,dogs,≥ 3 mg/kg
